Experimental data taken from ChEMBL document CHEMBL1129413, “Synthesis and selective monoamine oxidase B-inhibiting properties of 1-methyl-1,2,3,6-tetrahydropyrid-4-yl carbamate derivatives: potential prodrugs of (R)- and (S)-nordeprenyl” (J Med Chem, 1996).
Several values for one entry are separate records, joined by “and”; a condition that tells them apart may be missing. Identical values can stand only once.

What was measured:
[1] = Residual activity was obtained; type: functional
[2] = target: T1, Amine oxidase [flavin-containing] A (Mus musculus, UniProt Q64133); experiment: The ability (25 umol/kg/day) to inactivate monoamine oxidase A(MAO-A) was tested on brain mitochondrial membranes of mice, for 3 day; type: functional; settings: 72 h
T1 sequence (Q64133 whole entry): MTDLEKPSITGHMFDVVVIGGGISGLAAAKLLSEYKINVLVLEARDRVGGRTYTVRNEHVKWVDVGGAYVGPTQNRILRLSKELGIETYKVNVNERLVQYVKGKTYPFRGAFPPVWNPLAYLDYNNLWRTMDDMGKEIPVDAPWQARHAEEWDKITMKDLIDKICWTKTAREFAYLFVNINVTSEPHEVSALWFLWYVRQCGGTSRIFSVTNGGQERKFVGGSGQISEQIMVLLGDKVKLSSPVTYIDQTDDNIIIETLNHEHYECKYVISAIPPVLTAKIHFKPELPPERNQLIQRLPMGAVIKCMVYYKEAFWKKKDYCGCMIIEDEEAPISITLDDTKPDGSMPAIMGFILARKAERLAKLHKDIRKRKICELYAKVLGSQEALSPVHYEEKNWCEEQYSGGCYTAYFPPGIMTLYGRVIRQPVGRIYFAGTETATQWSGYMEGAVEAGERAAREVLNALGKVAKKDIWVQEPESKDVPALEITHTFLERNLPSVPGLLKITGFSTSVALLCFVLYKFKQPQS

[3] = target: T2, Amine oxidase [flavin-containing] B (Mus musculus, UniProt Q8BW75); experiment: The ability (25 umol/kg/day) to inactivate monoamine oxidase B (MAO-B) was tested on brain mitochondrial membranes of mice, for 3 day; type: functional; settings: 72 h
T2 sequence (Q8BW75 whole entry): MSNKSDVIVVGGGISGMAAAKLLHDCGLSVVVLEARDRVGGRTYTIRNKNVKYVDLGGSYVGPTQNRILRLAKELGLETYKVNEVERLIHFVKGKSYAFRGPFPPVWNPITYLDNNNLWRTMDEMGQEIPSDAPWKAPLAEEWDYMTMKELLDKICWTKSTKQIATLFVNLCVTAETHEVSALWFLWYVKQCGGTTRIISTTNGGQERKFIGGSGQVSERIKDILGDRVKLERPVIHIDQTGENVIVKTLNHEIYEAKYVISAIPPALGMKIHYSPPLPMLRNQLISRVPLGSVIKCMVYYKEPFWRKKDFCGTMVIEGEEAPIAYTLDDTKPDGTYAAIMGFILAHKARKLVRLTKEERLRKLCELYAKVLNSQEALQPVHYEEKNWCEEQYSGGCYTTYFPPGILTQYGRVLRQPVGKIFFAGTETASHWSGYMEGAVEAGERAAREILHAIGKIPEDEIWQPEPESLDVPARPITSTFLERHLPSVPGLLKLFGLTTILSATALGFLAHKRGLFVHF

Monoamine oxidase [4] = target: T3, Monoamine oxidase (Mus musculus, UniProt Q8BW75+Q64133); experiment: The ability (25 umol/kg/day) to inactivate monoamine oxidase (MAO) was tested on brain mitochondrial membranes of mice, for 3 days; type: functional; settings: 72 h
T3 sequence (Q8BW75 whole entry): T2 sequence (Q8BW75 whole entry)
T3 sequence (Q64133 whole entry): T1 sequence (Q64133 whole entry)

[5] = Ratio of activities of MAO-B / MAO-A; type: functional
[6] = target: T1, Amine oxidase [flavin-containing] A; experiment: The ability of the compound(25 umol/kg/day) to inactivate monoamine oxidase A(MAO-A) was tested on brain mitochondrial membranes of mice, for 3 day.; type: functional; settings: 72 h
In short: (§1)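 Male ICR mice (25-35 g), 25 µmol/kg/day ip in sterile saline for 3 days, n = 3; killed day 4, 24 h after last dose. Whole-brain mitochondria isolated by differential centrifugation, lysed in ice-cold water, membranes in 10 mM phosphate pH 7.4. Membranes preincubated 30 min at 37 °C with buffer (total), 3 × 10^-8 M clorgyline (MAO-B), 3 × 10^-7 M deprenyl (MAO-A), or both (residual).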

[7] = Residual activity was obtained.; type: functional; in short: as §1
[8] = target: T2, Amine oxidase [flavin-containing] B; experiment: The ability of the compound(25 umol/kg/day) to inactivate monoamine oxidase B (MAO-B) was tested on brain mitochondrial membranes of mice, for 3 day.; type: functional; settings: 72 h; in short: as §1
Monoamine oxidase [9] = target: T3, Monoamine oxidase; experiment: The ability of the compound(25 umol/kg/day) to inactivate monoamine oxidase (MAO) was tested on brain mitochondrial membranes of mice, for 3 days.; type: functional; settings: 72 h; in short: as §1
[10] = target: T2, Amine oxidase [flavin-containing] B; experiment: The ability (124 umol/kg/day) to inactivate monoamine oxidaseB (MAO-B) was tested on brain mitochondrial membranes of mice for 3 day; settings: 72 h
[11] = target: T1, Amine oxidase [flavin-containing] A; experiment: The ability (124 umol/kg/day) to inactivate monoamine oxidase A(MAO-A) was tested on brain mitochondrial membranes of mice, for 3 day; settings: 72 h

Row | SMILES | Activity [1] [nmol/min/mg] | Activity [2] [nmol/min/mg] | Activity [3] [nmol/min/mg] | Activity (Monoamine oxidase [4]) [nmol/min/mg] | Ratio [5] | Activity [6] | Residual activity [7] | Activity [8] | Activity (Monoamine oxidase [9]) | Activity [10] [nmol/min/mg] | Activity [11] [nmol/min/mg]
1 | C#CCN(C(=O)OC1=CCN(C)CC1)[C@@H](C)Cc1ccccc1 | 0.2 | 0.76 | 3.35 | 3.75 | 4.4 |  |  |  |  |  | 
2 | C#CCN[C@H](C)Cc1ccccc1 [RNORDEPRENYL] |  |  |  |  | 0.71 | 1.07 nM | 0.46 nM | 0.68 nM | 1.31 nM |  | 
3 | C#CCN(C)[C@H](C)Cc1ccccc1 [SELEGILINE] |  |  |  |  | 0.72 and 0.66 | 0.64 nM and 1.06 nM | 0.24 nM and 0.44 nM | 0.46 nM and 0.7 nM | 0.84 nM and 1.36 nM |  | 
4 | C#CCN(C(=O)OC1=CCN(C)CC1)[C@H](C)Cc1ccccc1 | 0.45 |  |  | 1.36 | 0.63 |  |  |  |  | 0.78 | 1.1
